The full list was thinned out, with hits kept by preference.
bCat KO growth: beta-catenin-lacking colon tumor cell growth suppression; HCT116 beta-catenin knockout viability, CellTiter-Glo, 60 h; hits give low values; viability, % at 10 µM; 140,000 compounds, 1.5% hits; AID 818;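 active = viability at or under a set limit, the compound median less 4 SD, cut at about 6% in these data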;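 also: 0% = Hyamine 1622 control at 20 µM and 100% = untreated cell control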
H69AR growth 86K: growth inhibitors of human H69AR lung tumor cells | H69AR lung tumor viability, ATP luminescence, 72 h; hits give low values | 85,000 compounds, 6% hits | viability, % at 10 µM | AID 598;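 active = viability at or below 40%; inactive = viability above 40%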;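 also: multidrug resistant small cell line overexpressing MRP-1 efflux transporter; 100% = mean luminescence of untreated control wells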
HCT116 PTEN-null: suppresses growth of cells with PTEN deletion; 140,000 compounds, 1.2% hits; viability, % at 10 µM; HCT116 PTEN-null viability, CellTiter-Glo, 60 h; hits give low values;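 active = viability at or below a set limit, 4 SD under the median of all tested compounds, cut at about 3.7% in these data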;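 also: PTEN knockout HCT116 line with beta catenin targeted HCT116 as companion control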
Fibroblast inh: blocks proliferation of human lung fibroblasts | LL 47 human lung fibroblast viability, ATP luminescence; hits give low values | viability, % at 10 µM | 85,000 compounds, 1.1% hits | AID 719;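 active = viability at or below 50% in the single dose screen; inactive = viability above 50%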;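 also: compound exposure lasted 72 h before the ATP readout; 100% = median luminescence of untreated cell-only wells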
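Assay system: human lung fibroblast line LL 47, low passage. Input: 1,150 fibroblasts seeded per well. Times: overnight cell rest, 72 h compound treatment at 37 °C. Evaluation: % viability of median cell-only signal. Technique: luminescent ATP detection, CellTiter-Glo. Control set: cell-only wells, no compound.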
HUVEC prolif 384: blocks proliferation of human endothelial cells | HUVEC proliferation, CellTiter-Glo luminescence, 72 h; hits give low values | viability, % at 10 µM (by protocol) | 86,000 compounds, 1.1% hits | AID 648;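 active = viability at or below 30%; inactive = viability above 30%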;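 also: 100% = median luminescence of DMSO-only cell control wells on each plate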
* marks the source's active call; other numbers are inactive results.

Screening O=C(c1ccc2c(=O)n(Cc3ccc4c(c3)OCO4)c(=S)[nH]c2c1)N1CCC2(CC1)OCCO2 returned bCat KO growth 90, H69AR growth 86K 32*, HCT116 PTEN-null 86, Fibroblast inh 100 and HUVEC prolif 384 101.
`COCCCn1c(N)c(C(=O)NCCC(C)C)c2nc3ccccc3nc21` gave bCat KO growth 1.6*, H69AR growth 86K 18*, HCT116 PTEN-null 2.7*, Fibroblast inh 81 and HUVEC prolif 384 87.
`CCN1C(=O)C(=C/C=C/c2ccco2)C(=O)N(CC)C1=S` gave bCat KO growth 67 and HCT116 PTEN-null 83.
CC(C)Cn1cc(C(=O)N2CCC3(CC2)OCCO3)c2c3ccccc3n(C)c2c1=O was read as bCat KO growth 80, H69AR growth 86K 65, HCT116 PTEN-null 71, Fibroblast inh 120 and HUVEC prolif 384 90.
Fc1ccc(CCNCc2cccc(Cl)c2)cc1 was read as bCat KO growth 90 and HCT116 PTEN-null 89.
For CN1C(=O)C(=Cc2ccccc2OCc2ccccc2Cl)C(=O)N(C)C1=O the results were bCat KO growth 43 and HCT116 PTEN-null 48.
CCCCn1c(O)c(C(C)=NCCc2ccccc2)c(=O)[nH]c1=O was read as bCat KO growth 93, H69AR growth 86K 86, HCT116 PTEN-null 98, Fibroblast inh 100 and HUVEC prolif 384 100.
CCOc1ccc(-n2c(O)c(C=Nc3ccc(N(CC)CC)cc3)c(=O)[nH]c2=O)cc1 was read as bCat KO growth 71, H69AR growth 86K 54, HCT116 PTEN-null 73, Fibroblast inh 103 and HUVEC prolif 384 90.
For O=C(NCc1ccc(C(=O)N2CCC3(CC2)OCCO3)cc1)c1ccc2c(c1)OCO2 the results were bCat KO growth 91, H69AR growth 86K 90, Fibroblast inh 99 and HUVEC prolif 384 98.
Cc1ccccc1NC1=NCCCS1 was read as bCat KO growth 95, H69AR growth 86K 86, HCT116 PTEN-null 94, Fibroblast inh 102 and HUVEC prolif 384 100.
`CCCCNC(=O)c1c(N)n(Cc2ccc3c(c2)OCO3)c2nc3ccccc3nc12` gave bCat KO growth 34, H69AR growth 86K 5.1*, HCT116 PTEN-null 35, Fibroblast inh 60 and HUVEC prolif 384 41.
`O=c1[nH]c(=O)n(Cc2ccc(F)cc2)c(O)c1C=NCCN1CCCCC1` gave bCat KO growth 108, H69AR growth 86K 104, HCT116 PTEN-null 111, Fibroblast inh 96 and HUVEC prolif 384 89.
`Nc1c(C(=O)NCc2ccco2)c2nc3ccccc3nc2n1Cc1ccccc1` gave bCat KO growth 53 and HCT116 PTEN-null 33.
For CCOCCCN=Cc1c(O)n(Cc2ccccc2)c(=O)[nH]c1=O the results were bCat KO growth 106, H69AR growth 86K 95, HCT116 PTEN-null 99, Fibroblast inh 89 and HUVEC prolif 384 97.
For CCCCn1c(O)c(C(CC)=Nc2ccc(OC)cc2OC)c(=O)[nH]c1=O the results were bCat KO growth 87, H69AR growth 86K 34*, HCT116 PTEN-null 86, Fibroblast inh 94 and HUVEC prolif 384 78.
Screening CC(=O)OC(C)(C)/C=C/C(=O)[C@](C)(O)[C@H]1[C@H](O)C[C@@]2(C)[C@@H]3CC=C4[C@H](C[C@H](O)C(=O)C4(C)C)[C@]3(C)C(=O)C[C@]12C returned bCat KO growth 2.4* and HCT116 PTEN-null 1.9*.
`COc1cc(/C=C(/C)[N+](=O)[O-])ccc1OCc1ccccc1Cl` gave bCat KO growth 1.6* and HCT116 PTEN-null 1.2*.
`Cc1ccc(Cn2nnnc2CN2CCC(n3nnc4cc(C)ccc43)CC2)cc1` gave bCat KO growth 47, H69AR growth 86K 27*, HCT116 PTEN-null 43, Fibroblast inh 90 and HUVEC prolif 384 65.
For CC(C)CCn1c(N)c(C(=O)OCC2CCCO2)c2nc3ccccc3nc21 (configuration not stated) the results were bCat KO growth 34, H69AR growth 86K 20*, HCT116 PTEN-null 30, Fibroblast inh 91 and HUVEC prolif 384 60.
For Fc1ccc2c(c1)nnn2C1CCN(Cc2nnnn2C2CCCCC2)CC1 the results were bCat KO growth 92, H69AR growth 86K 27*, HCT116 PTEN-null 92, Fibroblast inh 92 and HUVEC prolif 384 97.
`O=c1[nH]c(=O)n(C2CCCCC2)c(O)c1C=Nc1ccc(N2CCOCC2)cc1` gave bCat KO growth 99 and HCT116 PTEN-null 111.
Screening CCOc1ccccc1-n1c(O)c(C=Nc2ccc(N(CC)CC)cc2)c(=O)[nH]c1=O returned bCat KO growth 44, H69AR growth 86K 19*, HCT116 PTEN-null 53, Fibroblast inh 71 and HUVEC prolif 384 65.
Screening Clc1ccc(COC(Cn2ccnc2)c2ccc(Cl)cc2Cl)c(Cl)c1 (configuration not stated) returned bCat KO growth 35, H69AR growth 86K 2.3*, HCT116 PTEN-null 40, Fibroblast inh 82 and HUVEC prolif 384 41.

Compound activity from PubChem BioAssay.
